Measured values published in ChEMBL document CHEMBL1914407, “New dammarane-type glucosides as potential activators of AMP-activated protein kinase (AMPK) from Gynostemma pentaphyllum” (Bioorg Med Chem, 2011).
Activity calls are given as the source filed them.

Legend:
L6 [1] = experiment: Induction of AMPK-alpha phosphorylation at thr172 in rat L6 cells after 2 hrs by Western blot analysis; type: cell-based
Procedure, shortened: (§1)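 Differentiated L6 myotubes treated 2 h with a range of compound concentrations (DMSO vehicle), then lysed in pH 8.0 Tris buffer containing NP-40, EDTA, DTT, PMSF, orthovanadate, NaF and protease inhibitors. Immunoblotted for phospho-AMPKα1/2 (Thr172), total AMPK, phospho-ACC (Ser79) and total ACC.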

L6 [2] = experiment: Induction of AMPK alpha-mediated ACC phosphorylation at ser79 in rat L6 cells after 2 hrs by Western blot analysis; type: cell-based; procedure, shortened: as §1
L6 [3] = experiment: Induction of AMPK-alpha phosphorylation at thr172 in rat L6 cells at 12 uM by Western blot analysis in presence of 10 uM of AMPK inhibitor; type: cell-based
Procedure, shortened: (§2)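 L6 myotubes pretreated 10 min with the AMPK inhibitor compound C (10 µM), then exposed to compound for 2 h (DMSO vehicle). Lysates immunoblotted for phospho-AMPKα1/2 (Thr172) and total AMPK.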

L6 [4] = experiment: Increase in beta-oxidation in rat L6 cells assessed as tritiated water production at 12 uM by scintillation counter method; type: functional, cell-based
Procedure, shortened: (§3)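 Fatty acid β-oxidation measured in differentiated L6 myotubes treated with compound, using DMSO as vehicle control. 3H2O formed was quantified in a scintillation counter.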

L6 [5] = experiment: Increase in AMPK alpha-mediated GLUT4 translocation into plasma membrane in rat L6 cells assessed as [3H]2-deoxy-glucose uptake after 2 hrs by scintillation counting relative to control; type: cell-based
Procedure, shortened: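 2-Deoxy-[3H]D-glucose added for 10 min, then three ice-cold 0.9% NaCl washes. Cytochalasin B (10 µM) blank subtracted. Cells collected in 0.05 N NaOH and counted by scintillation. Expressed as pmol 2-DG/min/mg protein or fold over control. Mean ± S.D. of three experiments.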

L6 [6] = experiment: Induction of AMPK-alpha phosphorylation at thr172 in rat L6 cells at 150 uM by Western blot analysis in presence of 10 uM of AMPK inhibitor; type: cell-based; procedure, shortened: as §2
L6 [7] = experiment: Increase in beta-oxidation in rat L6 cells assessed as tritiated water production at 150 uM by scintillation counting; type: functional, cell-based; procedure, shortened: as §3

Measured: Activity

C=C(CCC=C(C)C)[C@H]1CC[C@]2(C)[C@@H]1[C@H](O)C[C@@H]1[C@@]3(C)C[C@@H](O)[C@H](O[C@@H]4O[C@H](CO)[C@@H](O)[C@H](O)[C@H]4O[C@@H]4O[C@H](CO)[C@@H](O)[C@H](O)[C@H]4O)C(C)(C)[C@@H]3CC[C@]12C
active: L6 [1] Dose-dependent effect | L6 [2] Dose-dependent effect | L6 [3] | L6 [4] | L6 [5] Dose-dependent effect

CC(C)=CC/C=C(\C)[C@H]1CC[C@]2(C)[C@@H]1[C@H](O)C[C@@H]1[C@@]3(C)C[C@@H](O)[C@H](O[C@@H]4O[C@H](CO)[C@@H](O)[C@H](O)[C@H]4O[C@@H]4O[C@H](CO)[C@@H](O)[C@H](O)[C@H]4O)C(C)(C)[C@@H]3CC[C@]12C
active: L6 [1] Dose-dependent effect | L6 [2] Dose-dependent effect | L6 [6] | L6 [7] | L6 [5] Dose-dependent effect
